According to ChEMBL document CHEMBL1806391, “Synthesis and biological evaluation of novel 5-alkyl-2-arylthio-6-((3,4-dihydroquinolin-1(2H)-yl)methyl)pyrimidin-4(3H)-ones as potent non-nucleoside HIV-1 reverse transcriptase inhibitors” (Bioorg Med Chem, 2011):
Activity calls are given as the source filed them. No cut-off for these calls is given here.

Key:
[1] = test system: Human immunodeficiency virus 1; assay: Antiviral activity against wild type Human immunodeficiency virus 1 3B infected in human MT4 cells assessed as protection against virus-induced cytotoxicity after 5 days by MTT assay; assay type: functional, organism-based; conditions: MT4, 120 h
Outline: (§1)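 MT-4 cells, spun 5 min at 1000 rpm, were resuspended at 6 × 10⁵ cells/mL and infected with HIV-1 IIIB or HIV-2 ROD. Compounds were added at the start in serial fivefold dilutions, in triplicate wells. Viability was read by MTT reduction at 540 and 690 nm five days post-infection. EC₅₀ is the concentration giving 50% protection from viral cytopathic effect, using the median OD of three wells.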

[2] = test system: Human immunodeficiency virus 2; assay: Antiviral activity against wild type Human immunodeficiency virus 2 ROD infected in human MT4 cells assessed as protection against virus-induced cytotoxicity after 5 days by MTT assay; assay type: functional, organism-based; conditions: Human immunodeficiency virus 2, ISOLATE ROD, MT4, 120 h; outline: as §1
[3] = Cytotoxic activity against human MT4 cells assessed as viability of mock-infected cells after 5 days by MTT assay; assay type: cell-based
Outline: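 Mock-infected, exponentially growing MT-4 cells (6 × 10⁵ cells/mL) were exposed to serial fivefold compound dilutions in triplicate wells. After 5 days, viability was read by MTT formazan absorbance at 540 and 690 nm. CC₅₀ is the concentration that lowered OD540 of the mock-infected control by 50%, using the median OD of three wells.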

[4] = Selectivity index, ratio of CC50 for human MT4 cells to EC50 for wild type Human immunodeficieny virus 1 3B infected in human MT4 cells; assay type: toxicity, cell-based; conditions: read-out: Ratio CC50/EC50
Outline: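 SI is CC₅₀ in mock-infected MT-4 cells divided by EC₅₀ against HIV-1 IIIB, both from 5-day MTT assays in triplicate wells.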

[5] = test system: Human immunodeficiency virus 2; assay: Antiviral activity against Human immunodeficiency virus 2 ROD infected in human MT4 cells assessed as inhibition of viral replication; assay type: functional, organism-based; conditions: ISOLATE ROD; outline: as §1

Row | SMILES | EC50 [1] [nM] | EC50 [2] [µM] | CC50 at 120 h [3] [µM] | selectivity ratio [4] | inhibition [5]
1 | COc1ccc(CSc2nc(CN3CCCc4ccccc43)c(C)c(=O)[nH]2)cc1 | 640 | > 59.6 | 59.6 | 93 | inactive
2 | Cc1c(CN2CCCc3ccccc32)nc(SCc2ccccc2)[nH]c1=O | > 6690 | > 6.69 | 6.69 | < 1 | inactive
3 | Cc1cn([C@H]2C[C@H](N=[N+]=[N-])[C@@H](CO)O2)c(=O)[nH]c1=O [ZIDOVUDINE] | – | – | > 93.5 | > 6190 | –
4 | CCc1c(CN2CCCc3ccccc32)nc(SCc2ccccc2)[nH]c1=O | > 4800 | > 4.8 | 4.8 | < 1 | inactive
5 | O=C(CSc1nc(CN2CCCc3ccccc32)cc(=O)[nH]1)c1ccc([N+](=O)[O-])cc1 | > 209000 | > 209 | 209 | < 1 | inactive
6 | COc1ccc(C(=O)CSc2nc(CN3CCCc4ccccc43)cc(=O)[nH]2)cc1 | 24000 | > 160 | 160 | 7 | inactive
7 | CCc1c(CN2CCCc3ccccc32)nc(SCC(=O)c2ccc([N+](=O)[O-])cc2)[nH]c1=O | 1980 | > 111 | 111 | 56 | inactive
8 | CCc1c(CN2CCCc3ccccc32)nc(SCc2ccc(OC)cc2)[nH]c1=O | 590 | > 147 | 147 | 244 | inactive
9 | Cc1ccc(C(=O)CSc2nc(CN3CCCc4ccccc43)c(C)c(=O)[nH]2)cc1 | 1950 | > 62.4 | 62.4 | 32 | inactive
10 | Cc1c(CN2CCCc3ccccc32)nc(SCc2ccc(F)cc2)[nH]c1=O | > 8670 | > 8.67 | 8.67 | < 1 | inactive
11 | Cc1ccc(CSc2nc(CN3CCCc4ccccc43)c(C)c(=O)[nH]2)cc1 | ≥ 86200 | > 86.2 | ≥ 86.2 | ≤ 1 | inactive
12 | CCc1c(CN2CCCc3ccccc32)nc(SCC(=O)c2ccc(Cl)cc2)[nH]c1=O | 1010 | > 275 | 275 | 249 | inactive
13 | Cc1c(CN2CCCc3ccccc32)nc(SCC(=O)c2ccc(F)cc2)[nH]c1=O | 460 | > 15.4 | 15.4 | 34 | inactive
14 | CCc1c(CN2CCCc3ccccc32)nc(SCc2ccc(F)cc2)[nH]c1=O | > 133000 | > 133 | 133 | < 1 | inactive
15 | O=c1cc(CN2CCCc3ccccc32)nc(SCc2ccc(F)cc2)[nH]1 | 29600 | > 182 | 182 | 6 | inactive
16 | Cc1ccc(CSc2nc(CN3CCCc4ccccc43)cc(=O)[nH]2)cc1 | > 64300 | > 64.3 | 64.3 | < 1 | inactive
17 | O=c1cc(CN2CCCc3ccccc32)nc(SCc2ccc([N+](=O)[O-])cc2)[nH]1 | ≥ 49400 | > 73.9 | 73.9 | ≤ 2 | inactive
18 | N#Cc1ccc(CSc2nc(CN3CCCc4ccccc43)cc(=O)[nH]2)cc1 | ≥ 43000 | > 86.8 | 86.8 | ≤ 2 | inactive
19 | Cc1c(CN2CCCc3ccccc32)nc(SCC(=O)c2ccc([N+](=O)[O-])cc2)[nH]c1=O | ≥ 3130 | > 23.7 | 23.7 | ≤ 8 | inactive
20 | O=C1Nc2ccc(Cl)cc2[C@@](C#CC2CC2)(C(F)(F)F)O1 [EFAVIRENZ] | – | – | > 6.34 | > 1430 | –
21 | CC(C)Nc1cccnc1N1CCN(C(=O)c2cc3cc(NS(C)(=O)=O)ccc3[nH]2)CC1 [DELAVIRDINE] | – | – | > 3.83 | > 12 | –
22 | Cc1c(CN2CCCc3ccccc32)nc(SCC(=O)c2ccc(Cl)cc2)[nH]c1=O | 2160 | > 42.1 | 42.1 | 19 | inactive

Row | SMILES | EC50 [1] [nM] | EC50 [2] [µM] | CC50 at 120 h [3] [µM] | selectivity ratio [4] | inhibition [5]
23 | O=C(CSc1nc(CN2CCCc3ccccc32)cc(=O)[nH]1)c1ccc(F)cc1 | 29600 | > 136 | 136 | 5 | inactive
24 | CCc1c(CN2CCCc3ccccc32)nc(SCC(=O)c2ccc(C#N)cc2)[nH]c1=O | 1060 | > 115 | 115 | 109 | inactive
25 | CCc1c(CN2CCCc3ccccc32)nc(SCc2ccc([N+](=O)[O-])cc2)[nH]c1=O | 1030 | > 195 | 195 | 188 | inactive
26 | Cc1c(CN2CCCc3ccccc32)nc(SCC(=O)c2ccc(C#N)cc2)[nH]c1=O | 7350 | > 44.5 | 44.5 | 6 | inactive
27 | Cc1ccnc2c1NC(=O)c1cccnc1N2C1CC1 [NEVIRAPINE] | – | – | > 15 | – | –
28 | O=C(CSc1nc(CN2CCCc3ccccc32)cc(=O)[nH]1)c1ccccc1 | 24600 | > 153 | 153 | 6 | inactive
29 | O=C(CSc1nc(CN2CCCc3ccccc32)cc(=O)[nH]1)c1ccc(Cl)cc1 | > 75600 | > 75.6 | 75.6 | < 1 | inactive
30 | Cc1c(CN2CCCc3ccccc32)nc(SCC(=O)c2ccccc2)[nH]c1=O | 390 | > 12.2 | 12.2 | 31 | inactive
31 | CCc1c(CN2CCCc3ccccc32)nc(SCC(=O)c2ccc(F)cc2)[nH]c1=O | 570 | > 156 | 156 | 273 | inactive
32 | Cc1c(CN2CCCc3ccccc32)nc(SCc2ccc(Cl)cc2)[nH]c1=O | ≥ 2250 | > 65.5 | 65.5 | ≤ 29 | inactive
33 | O=c1cc(CN2CCCc3ccccc32)nc(SCc2ccc(Cl)cc2)[nH]1 | > 53600 | > 53.6 | > 53.6 | < 1 | inactive
34 | O=c1cc(CN2CCCc3ccccc32)nc(SCc2ccccc2)[nH]1 | ≥ 32200 | > 94.2 | 94.2 | ≤ 3 | inactive
35 | Cc1ccc(C(=O)CSc2nc(CN3CCCc4ccccc43)cc(=O)[nH]2)cc1 | 28000 | > 156 | 156 | 6 | inactive
36 | COc1ccc(CSc2nc(CN3CCCc4ccccc43)cc(=O)[nH]2)cc1 | 25100 | > 181 | 181 | 7 | inactive
37 | COc1ccc(C(=O)CSc2nc(CN3CCCc4ccccc43)c(C)c(=O)[nH]2)cc1 | 420 | > 60.7 | 60.7 | 144 | inactive
38 | CCc1c(CN2CCCc3ccccc32)nc(SCc2ccc(C#N)cc2)[nH]c1=O | 480 | > 59.7 | 59.7 | 125 | inactive
39 | N#Cc1ccc(C(=O)CSc2nc(CN3CCCc4ccccc43)cc(=O)[nH]2)cc1 | > 197000 | > 197 | > 197 | > 1 | inactive
40 | CCc1c(CN2CCCc3ccccc32)nc(SCC(=O)c2ccc(C)cc2)[nH]c1=O | 1060 | > 288 | 288 | 271 | inactive
41 | Cc1c(CN2CCCc3ccccc32)nc(SCc2ccc(C#N)cc2)[nH]c1=O | 1780 | > 13 | 13 | 7 | inactive
42 | CCc1c(CN2CCCc3ccccc32)nc(SCC(=O)c2ccc(OC)cc2)[nH]c1=O | 380 | > 61.8 | 61.8 | 164 | inactive
43 | CCc1c(CN2CCCc3ccccc32)nc(SCc2ccc(Cl)cc2)[nH]c1=O | ≥ 5420 | > 135 | 135 | ≤ 25 | inactive
